Results on 26 compounds are retold here after ChEMBL document CHEMBL1132433, “6-Substituted 2-oxo-2H-1-benzopyran-3-carboxylic acid as a core structure for specific inhibitors of human leukocyte elastase” (J Med Chem, 1999).

Test [1] concerns the target Chymotrypsinogen A (Bos taurus) (UniProt P00766). The test can be described thus: Evaluation of kinetic parameter Ki/KI(1/M.1/S) by its ability to inhibit the Alpha-CT (Bovine alpha-chymotrypsin) enzyme.
In test [2] the target is T1, Neutrophil elastase (Homo sapiens) (UniProt P08246).
T1 sequence (whole entry): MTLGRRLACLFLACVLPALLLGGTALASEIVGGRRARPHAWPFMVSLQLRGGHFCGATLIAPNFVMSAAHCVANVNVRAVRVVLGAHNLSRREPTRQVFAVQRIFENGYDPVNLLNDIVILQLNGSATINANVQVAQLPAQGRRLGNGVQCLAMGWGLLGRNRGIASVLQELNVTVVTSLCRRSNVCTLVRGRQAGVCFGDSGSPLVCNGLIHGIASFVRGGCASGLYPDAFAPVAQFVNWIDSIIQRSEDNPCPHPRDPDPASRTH
Kind of test: Evaluation of kinetic parameter Ki/KI(1/M.1/S) by its ability to inhibit the HLE(Human Leukocyte Elastase) enzyme. A digest of the protocol:
(§1)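 HLE, active-site titrated, assayed with MeO-Suc-AAPV-p-NA in 0.1 M Hepes, 0.5 M NaCl, 0.1% Tween 80, pH 8.0, 10% DMSO, 25 °C. Preincubation method ([HLE]0 20 nM, [I]0 1-10 µM) or progress curves (30 nM enzyme, [S]0 100 µM, [I]0 0.05-70 µM), 405 nm. Constants reflect the initial inactivation step. ki, KI fitted.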

Test [3] has as its target Chymotrypsinogen A (Bos taurus) (UniProt P00766). The test can be described thus: Evaluation of kinetic parameter Ki/KI(1/M.1/S) by its ability to inhibit the Alpha-CT (Bovine alpha-chymotrypsin) enzyme; No inactivation at 10 uM.
The target in test [4] is Prothrombin (Homo sapiens) (UniProt P00734). The test can be described thus: Evaluation of kinetic parameter Ki/KI(1/M.1/S) by its ability to inhibit human thrombin. A digest of the protocol: (§2)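 Human thrombin, active-site titrated, with chromogenic substrate S-2238 in 0.01 M Hepes, 0.01 M Tris, 0.1 M NaCl, 0.1% PEG6000, pH 7.5, 10% DMSO, 25 °C. Preincubation method ([THR]0 1.45 nM, [I]0 1-10 µM) or progress curves ([THR]0 0.58 nM, [S]0 10 µM, [I]0 1-14 µM), absorbance at 405 nm. ki and KI fitted; ki/KI = kobs/[I] at low inhibitor.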

Test [5] deals with T1, Neutrophil elastase (Homo sapiens). The test can be described thus: Compound was evaluated for the kinetic parameter Ki/KI(1/M.1/S) by its ability to inhibit the HLE(Human Leukocyte Elastase) enzyme; No inactivation at 10 uM. An outline of the steps:
as §1

Test [6] deals with Chymotrypsinogen A (Bos taurus) (UniProt P00766). The test can be described thus: Compound was evaluated for the kinetic parameter Ki/KI(1/M.1/S) by its ability to inhibit the Alpha-CT (Bovine alpha-chymotrypsin) enzyme [ki(se-1) andKi(uM)].
Test [7] addresses Prothrombin (Homo sapiens) (UniProt P00734). The test can be described thus: Compound was evaluated for the kinetic parameter Ki/KI(1/M.1/S) by its ability to inhibit human thrombin. An outline of the steps:
as §2

The target of test [8] is T1, Neutrophil elastase (Homo sapiens). The test can be described thus: Evaluated for the kinetic parameter Ki/KI(1/M.1/S) by its ability to inhibit the HLE(Human Leukocyte Elastase) enzyme [ki(se-1) andKi(uM)]. An outline of the steps:
as §1

Test [9] addresses Chymotrypsinogen A (Bos taurus) (UniProt P00766). The test can be described thus: Compound was evaluated for the kinetic parameter Ki/KI(1/M.1/S) by its ability to inhibit the Alpha-CT (Bovine alpha-chymotrypsin) enzyme[ki(se-1) andKi(uM)].
Test [10] has the same target. The test can be described thus: Compound was evaluated for the kinetic parameter Ki/KI(1/M.1/S) by its ability to inhibit the Alpha-CT (Bovine alpha-chymotrypsin) enzyme.

Molecules are shown by their SMILES.

Consider `O=C(Oc1cccnc1Cl)c1cc2cc(CCl)ccc2oc1=O`, for which the results for the Ki/KI in test [1] and in test [2] were 4300 M⁻¹ s⁻¹ and 3310 M⁻¹ s⁻¹, respectively.
Consider `O=C(Oc1cncc(Cl)c1)c1cc2cc(Br)ccc2oc1=O`, for which the Ki/KI result was “No inactivation” in test [3] and 58000 M⁻¹ s⁻¹ in test [2].
On to `CC(C)C(=O)OCc1ccc2oc(=O)c(C(=O)Oc3cncc(Cl)c3)cc2c1`, for which the Ki/KI entry is “No inactivation” in test [4], “No inactivation” in [3] and 45000 M⁻¹ s⁻¹ in test [2].
On to `COc1ccc(NC(=O)c2cc3cc(CCl)ccc3oc2=O)cn1`, for which the Ki/KI result in test [3] and in test [5] was “No inactivation” in each case.
`Cc1ccc2oc(=O)c(C(=O)Oc3cncc(Cl)c3)cc2c1`: the Ki/KI entry in [4] was “No inactivation”; in test [3] it was “No inactivation”; in test [2], 32500 M⁻¹ s⁻¹.
With `CC(=O)OCc1ccc2oc(=O)c(C(=O)Oc3cncc(Cl)c3)cc2c1`, the Ki/KI result in [4] is “No inactivation”; in test [3] it was “No inactivation”; in [2] it was 107000 M⁻¹ s⁻¹.
For `CC(C)(C)C(=O)OCc1ccc2oc(=O)c(C(=O)Oc3cncc(Cl)c3)cc2c1`, the results for the Ki/KI result in test [4], in [3] and in test [2] were “No inactivation”, “No inactivation” and 95500 M⁻¹ s⁻¹, respectively.
As for `O=C(Oc1ccc(Cl)cn1)c1cc2cc(CCl)ccc2oc1=O`, the Ki/KI entry in [4] is “No inactivation”; in test [1], 2500 M⁻¹ s⁻¹; in test [2], 110 M⁻¹ s⁻¹.
`Cc1ccc(OC(=O)c2cc3cc(CCl)ccc3oc2=O)cn1`: the Ki/KI result was “No inactivation” in test [4], 1000 M⁻¹ s⁻¹ in [1] and “No inactivation” in test [5].
Consider `O=C(Oc1cncc(Cl)c1)c1cc2cc(CCl)ccc2oc1=O`, for which the Ki/KI in [6] came to 31000 M⁻¹ s⁻¹; in test [7] it was 200 M⁻¹ s⁻¹; in test [8] it was 64600 M⁻¹ s⁻¹.
Consider `O=C(Nc1cccnc1)c1cc2cc(CCl)ccc2oc1=O`, for which the Ki/KI entry in test [5] was “No inactivation”.
Turning to `NCc1ccc2oc(=O)c(C(=O)Oc3cncc(Cl)c3)cc2c1`, the Ki/KI result in test [4] was “No inactivation”; in [3] it was “No inactivation”; in [2], 9100 M⁻¹ s⁻¹.
With `Cc1cccc(OC(=O)c2cc3cc(CCl)ccc3oc2=O)n1`, the Ki/KI entry is “No inactivation” in [4], 3300 M⁻¹ s⁻¹ in test [1] and 200 M⁻¹ s⁻¹ in [2].
`O=C(Oc1cccnc1[N+](=O)[O-])c1cc2cc(CCl)ccc2oc1=O`: the Ki/KI was 4500 M⁻¹ s⁻¹ in test [1] and 4000 M⁻¹ s⁻¹ in [2].
Regarding `O=C(Oc1cccnc1Br)c1cc2cc(CCl)ccc2oc1=O`, the Ki/KI in test [9] came to 2700 M⁻¹ s⁻¹; in [8], 3000 M⁻¹ s⁻¹.
Consider `O=C(Oc1cncc(Cl)c1)c1cc2ccccc2oc1=O`, for which the Ki/KI entry was “No inactivation” in [4], “No inactivation” in [3] and 32800 M⁻¹ s⁻¹ in test [2].
In the case of `O=C(Oc1cccnc1)c1cc2cc(CCl)ccc2oc1=O`, the results for the Ki/KI result in test [4], in [6] and in test [8] were “No inactivation”, 14800 M⁻¹ s⁻¹ and 770 M⁻¹ s⁻¹, respectively.
Regarding `O=C(Oc1ccccc1)c1cc2cc(CCl)ccc2oc1=O`, the Ki/KI in [10] amounted to 100000 M⁻¹ s⁻¹; in [7], 200 M⁻¹ s⁻¹; in test [2] it was 23 M⁻¹ s⁻¹.
For the compound `O=C(Nc1cccnc1Cl)c1cc2cc(CCl)ccc2oc1=O`, the Ki/KI entry in test [3] and in [5] was “No inactivation” in each case.
For `O=C(Oc1ccccn1)c1cc2cc(CCl)ccc2oc1=O`, the results for the Ki/KI in test [1], in [7] and in test [2] were 1670 M⁻¹ s⁻¹, 240 M⁻¹ s⁻¹ and 420 M⁻¹ s⁻¹, respectively.
In the case of `CCC(=O)OCc1ccc2oc(=O)c(C(=O)Oc3cncc(Cl)c3)cc2c1`, the Ki/KI result is “No inactivation” in [4], “No inactivation” in test [3] and 62000 M⁻¹ s⁻¹ in test [2].
As to `Cc1ccc(OC(=O)c2cc3cc(CCl)ccc3oc2=O)c([N+](=O)[O-])n1`, the Ki/KI in test [1] was 1500 M⁻¹ s⁻¹; in test [5], “No inactivation”.
For `CCCC(=O)OCc1ccc2oc(=O)c(C(=O)Oc3cncc(Cl)c3)cc2c1`, the Ki/KI result is “No inactivation” in [4], “No inactivation” in test [3] and 72700 M⁻¹ s⁻¹ in test [2].
Consider `Cc1ccnc(OC(=O)c2cc3cc(CCl)ccc3oc2=O)c1`, for which the values for the Ki/KI in test [1], in test [7] and in [2] were 5950 M⁻¹ s⁻¹, 3900 M⁻¹ s⁻¹ and 300 M⁻¹ s⁻¹, respectively.
Regarding `Cc1cncc(OC(=O)c2cc3cc(CCl)ccc3oc2=O)c1`, the figures for the Ki/KI result in test [4], in test [1] and in test [2] were “No inactivation”, 2500 M⁻¹ s⁻¹ and 1000 M⁻¹ s⁻¹, respectively.
In the case of `O=C(Oc1cccc(Cl)n1)c1cc2cc(CCl)ccc2oc1=O`, the results for the Ki/KI in [1], in test [7] and in test [2] were 107000 M⁻¹ s⁻¹, 7200 M⁻¹ s⁻¹ and 26000 M⁻¹ s⁻¹, respectively.
